Data on 8 molecules can be found in publication PMC10651396 (The Journal of Cell Biology, 2023).

Where no end group is shown, it is not given here.

The target of one test is T1, His-Cap1/2 (CP) (Saccharomyces cerevisiae, UniProt P13517+P28495).
T1 sequence (P28495 1-268): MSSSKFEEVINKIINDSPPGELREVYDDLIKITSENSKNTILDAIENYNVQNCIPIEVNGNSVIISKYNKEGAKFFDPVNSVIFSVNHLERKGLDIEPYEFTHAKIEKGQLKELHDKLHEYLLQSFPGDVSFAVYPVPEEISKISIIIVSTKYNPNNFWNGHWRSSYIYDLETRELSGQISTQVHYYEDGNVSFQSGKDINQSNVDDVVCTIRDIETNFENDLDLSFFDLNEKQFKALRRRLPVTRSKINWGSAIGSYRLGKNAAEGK
T1 sequence (P13517 1-287): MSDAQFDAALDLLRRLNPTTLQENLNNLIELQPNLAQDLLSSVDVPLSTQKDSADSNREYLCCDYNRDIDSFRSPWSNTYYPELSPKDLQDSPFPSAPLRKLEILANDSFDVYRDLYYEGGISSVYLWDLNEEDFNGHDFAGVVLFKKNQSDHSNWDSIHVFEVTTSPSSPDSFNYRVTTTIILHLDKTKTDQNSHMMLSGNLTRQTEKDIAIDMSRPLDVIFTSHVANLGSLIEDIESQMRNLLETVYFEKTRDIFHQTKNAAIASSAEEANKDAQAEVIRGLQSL
It is filed as biochemical. The following applies: in words; yeast actin, CP 100 nM, 500 nM peptide.

The subject of the next test is His-Cap1/2. Description: GST pulldown of capping protein by GST-CPI motif fusions. It is filed as binding, Saccharomyces cerevisiae. The note with it: in words; SDS-PAGE and Coomassie staining; His-Tda2 added with Aim21 fusions. Summed up: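 Recombinant GST-CPI fusions and His-Cap1/2 were expressed in BL21 codon plus E. coli, affinity-purified, and dialyzed into PBS. GST protein (10 μg) was bound to glutathione Sepharose for 30 min at 4°C. Equimolar His-protein (His-Tda2 also for Aim21) was added for another 30 min. Resin was washed three times in PBS with 0.1–0.5% Triton X-100. Each pulldown was repeated independently.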

Test [1] concerns the target T2, 6-histidine-tagged actin capping protein (His-Cap1/2) (S. cerevisiae, UniProt P28495 1-268; P13517 1-287).
T2 sequence (looked up) 1: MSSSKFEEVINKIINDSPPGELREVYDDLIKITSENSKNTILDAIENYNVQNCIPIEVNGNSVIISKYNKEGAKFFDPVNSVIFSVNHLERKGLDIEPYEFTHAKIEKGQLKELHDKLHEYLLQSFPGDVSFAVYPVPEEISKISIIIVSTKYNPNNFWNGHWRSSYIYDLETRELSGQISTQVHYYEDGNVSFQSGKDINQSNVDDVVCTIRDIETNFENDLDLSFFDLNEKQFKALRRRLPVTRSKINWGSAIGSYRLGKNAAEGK
T2 sequence (looked up) 2: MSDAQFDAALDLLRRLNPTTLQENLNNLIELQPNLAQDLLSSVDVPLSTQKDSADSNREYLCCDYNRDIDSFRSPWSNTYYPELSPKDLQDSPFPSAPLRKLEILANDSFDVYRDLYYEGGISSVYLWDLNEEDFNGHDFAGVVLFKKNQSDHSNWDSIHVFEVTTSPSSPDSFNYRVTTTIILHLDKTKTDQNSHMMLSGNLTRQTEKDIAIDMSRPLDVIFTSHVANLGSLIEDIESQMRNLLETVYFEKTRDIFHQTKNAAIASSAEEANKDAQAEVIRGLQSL
Description: pull-down.

A further test concerns the target T3, His-Cap1/2^D64A (S. cerevisiae, UniProt P28495 1-268; P13517 1-287, D64A).
T3 sequence (looked up) 1: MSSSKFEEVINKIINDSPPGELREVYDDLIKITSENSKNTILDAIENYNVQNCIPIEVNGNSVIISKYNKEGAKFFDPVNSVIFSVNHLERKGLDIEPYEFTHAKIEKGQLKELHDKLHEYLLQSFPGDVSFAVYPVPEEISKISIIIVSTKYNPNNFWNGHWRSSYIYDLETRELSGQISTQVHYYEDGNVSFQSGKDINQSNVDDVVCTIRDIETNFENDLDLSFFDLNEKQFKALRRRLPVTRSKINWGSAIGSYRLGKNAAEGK
T3 sequence (looked up) 2: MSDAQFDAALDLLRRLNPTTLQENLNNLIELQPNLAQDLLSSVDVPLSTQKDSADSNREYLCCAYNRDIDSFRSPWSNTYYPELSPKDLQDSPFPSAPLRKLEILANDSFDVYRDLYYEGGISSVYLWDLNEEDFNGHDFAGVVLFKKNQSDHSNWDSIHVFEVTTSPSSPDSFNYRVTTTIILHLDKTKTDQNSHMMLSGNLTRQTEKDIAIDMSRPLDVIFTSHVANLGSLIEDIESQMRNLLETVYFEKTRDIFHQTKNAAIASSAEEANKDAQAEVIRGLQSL
Nature of the test: pull-down.

For the next test, the target named is T4, His-Cap1/2^D88A (S. cerevisiae, UniProt P28495 1-268; P13517 1-287, D88A).
T4 sequence (looked up) 1: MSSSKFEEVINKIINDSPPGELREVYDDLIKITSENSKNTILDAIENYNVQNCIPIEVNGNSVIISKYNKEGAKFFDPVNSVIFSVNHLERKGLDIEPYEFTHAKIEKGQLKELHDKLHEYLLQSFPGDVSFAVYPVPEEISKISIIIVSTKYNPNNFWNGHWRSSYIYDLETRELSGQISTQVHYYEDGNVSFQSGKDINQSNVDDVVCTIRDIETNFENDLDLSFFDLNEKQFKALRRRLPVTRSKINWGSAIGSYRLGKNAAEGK
T4 sequence (looked up) 2: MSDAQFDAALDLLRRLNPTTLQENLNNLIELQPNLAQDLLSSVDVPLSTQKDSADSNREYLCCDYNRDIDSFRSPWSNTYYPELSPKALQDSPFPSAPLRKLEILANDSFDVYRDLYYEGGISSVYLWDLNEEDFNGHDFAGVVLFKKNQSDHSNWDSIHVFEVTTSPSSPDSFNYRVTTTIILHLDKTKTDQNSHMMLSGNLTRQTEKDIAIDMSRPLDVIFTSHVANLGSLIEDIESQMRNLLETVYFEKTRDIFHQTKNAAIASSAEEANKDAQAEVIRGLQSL
Nature of the test: pull-down.

The next test addresses T5, His-Cap1/2^D44A (S. cerevisiae, UniProt P28495 1-268; P13517 1-287, D44A).
T5 sequence (looked up) 1: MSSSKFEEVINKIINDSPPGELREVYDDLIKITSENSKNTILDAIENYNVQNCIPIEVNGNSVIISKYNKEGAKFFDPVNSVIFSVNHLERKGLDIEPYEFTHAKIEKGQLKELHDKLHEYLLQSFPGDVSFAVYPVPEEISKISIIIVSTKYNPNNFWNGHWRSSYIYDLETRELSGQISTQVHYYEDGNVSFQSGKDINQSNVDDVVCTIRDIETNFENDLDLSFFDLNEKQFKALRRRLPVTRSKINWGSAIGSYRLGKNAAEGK
T5 sequence (looked up) 2: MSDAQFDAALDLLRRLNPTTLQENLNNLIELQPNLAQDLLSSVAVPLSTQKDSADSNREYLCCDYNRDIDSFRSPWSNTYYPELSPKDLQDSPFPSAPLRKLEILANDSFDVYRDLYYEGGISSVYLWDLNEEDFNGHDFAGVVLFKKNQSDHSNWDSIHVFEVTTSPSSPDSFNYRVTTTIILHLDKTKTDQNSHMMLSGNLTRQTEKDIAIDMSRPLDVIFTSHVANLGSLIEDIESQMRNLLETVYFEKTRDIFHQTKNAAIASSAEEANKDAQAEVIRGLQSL
Nature of the test: pull-down.

Test [2] has as its system rabbit skeletal muscle actin. Nature of the test: Pyrene actin polymerization assay, substance alone. It is filed as biochemical. The note with it: in words, capping protein 100 nM, 1 µM actin, 20% pyrene-labeled. Summed up: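 Rabbit skeletal muscle G-actin in G-buffer (pH 8, 0.2 mM ATP) was spun at 100,000 × g for 30 min at 4°C. It was Mg-exchanged (10 mM EGTA, 1 mM MgCl2) for 10 min at room temperature. Polymerization was started with 50 mM KCl, 2 mM MgCl2, 1 mM ATP and 1 mM EGTA (final). Pyrene fluorescence was read over time at ex 365/em 406 nm. Relative rate came from three independent assays, mean ± SEM.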

Take KETKPLVHPNKNRTRGPRRKLPTRV [Bsp1^CPI]: the “effect on the capping function of CP” value at His-Cap1/2 (CP) was “partially inhibited the capping function of CP”.
“GST-Inp51: GST fused to Inp51 fragment (874–900) (SIAGPTHSPTPIPEPKRGRKLPPPSSD; also: GST fusion, end not given here)”: the “interaction with His-Cap1/2 in GST pulldown” value with His-Cap1/2 is recorded as “failed to pull down”.
In the case of “KTGPLGGTRRGRGPRGRKLPSKVASVEKIEEDDNTNKIEIFNNWNVSS [Aim21^CPI]”, the “effect on the capping function of CP” value at His-Cap1/2 (CP) is “partially inhibited the capping function of CP”.
On the same count and under the same terms, to SNPDLPNKSNLKFNKPKGPLRKRRT [Twf1^CPI] belongs “had no effect”.

B1: GST-Aim21^CPI (Aim21 491-545) with His-Tda2 (Tda2/Aim21 complex) (complex, S. cerevisiae)
chain 1: QAKTGPLGGTRRGRGPRGRKLPSKVASVEKIEEDDNTNKIEIFNNWNVSSSFSKE
chain 2: MSMQIEIKDGRSDNSPLPERKLVTLIQESYDSLKDDNEINLSTESTSNLLIKLVLEKLEKHSSLYKYIASVTTLNIEGLNEENANFSLKNDIGASWESKKDGIFNYKLEDKNNNECYLITILWLHK
As to B1, the binding result (in test [1]; with His-Cap1/2^D64A; with His-Cap1/2^D88A; with His-Cap1/2^D44A) was “binds” each time.
As for SNPDLPNKSNLKFNKPKGPLRKRRT (domain or fragment, S. cerevisiae) [GST-Twf1^CPI (Twf1 308-332)], the binding result (in test [1]; with His-Cap1/2^D64A; with His-Cap1/2^D88A; with His-Cap1/2^D44A) was “binds” each time.
Take KETKPLVHPNKNRTRGPRRKLPTRV (domain or fragment, S. cerevisiae) [GST-Bsp1^CPI (Bsp1 552-576)]: the binding result (in test [1]; with His-Cap1/2^D64A; with His-Cap1/2^D88A; in the test with His-Cap1/2^D44A) was “binds” each time.

B2: CP: 6-histidine–tagged yeast actin capping protein, Cap1/Cap2 heterodimer (protein, UniProt P28495 2-268; P13517 2-287, looked up)
F-actin-capping protein … 1: SSSKFEEVINKIINDSPPGELREVYDDLIKITSENSKNTILDAIENYNVQNCIPIEVNGNSVIISKYNKEGAKFFDPVNSVIFSVNHLERKGLDIEPYEFTHAKIEKGQLKELHDKLHEYLLQSFPGDVSFAVYPVPEEISKISIIIVSTKYNPNNFWNGHWRSSYIYDLETRELSGQISTQVHYYEDGNVSFQSGKDINQSNVDDVVCTIRDIETNFENDLDLSFFDLNEKQFKALRRRLPVTRSKINWGSAIGSYRLGKNAAEGK
F-actin-capping protein … 2: SDAQFDAALDLLRRLNPTTLQENLNNLIELQPNLAQDLLSSVDVPLSTQKDSADSNREYLCCDYNRDIDSFRSPWSNTYYPELSPKDLQDSPFPSAPLRKLEILANDSFDVYRDLYYEGGISSVYLWDLNEEDFNGHDFAGVVLFKKNQSDHSNWDSIHVFEVTTSPSSPDSFNYRVTTTIILHLDKTKTDQNSHMMLSGNLTRQTEKDIAIDMSRPLDVIFTSHVANLGSLIEDIESQMRNLLETVYFEKTRDIFHQTKNAAIASSAEEANKDAQAEVIRGLQSL
modifications: His6 tag
Take B2: the “ability to cap actin filaments” value was “no ability to cap actin filaments” in test [2] (listed as CP^1*) and “equivalent capping ability to CP” in test [2] (listed as CP^2*).
